Results published in ChEMBL document CHEMBL1138683 (J Med Chem, 2004).

Tests used:
Mus musculus [1] = test: Anticonvulsant activity administered intra peritoneally to mouse for the protective index of toxicity by maximal electroshock test; T D50/ED50; type: functional
Rattus norvegicus [2] = test: Anticonvulsant activity administered orally to rat for the protective index of toxicity by maximal electroshock test; TD50/ED50; type: functional
Rattus norvegicus [3] = test: Anticonvulsant activity administered orally to rat for protective index of subcutaneous metrazol test; type: functional
Mus musculus [4] = test: Anticonvulsant activity administered intra peritoneally to mouse for protective index of subcutaneous metrazol test; type: functional
[5] = Anticonvulsant activity administered intra peritoneally to mouse for toxicity; details: in vivo, ip
Mus musculus [6] = test: Anti convulsant activity administered intra peritoneally to mouse for subcutaneous metrazol test at 0.5 hr with dose of 100 mg/kg; 0/1= No of animals protected /No of animals tested; type: functional
Mus musculus [7] = test: Anti convulsant activity administered intra peritoneally to mouse for subcutaneous metrazol test at 4 hr with dose of 300 mg/kg; 0/1= No of animals protected /No of animals tested; type: functional
Mus musculus [8] = test: Anti convulsant activity administered intra peritoneally to mouse at maximal electroshock test at 0.5 hr after the drug administered with dose of 100 mg/kg; 0/3= No of animals protected /No of animals tested; type: functional
[9] = Anti convulsant activity administered intra peritoneally to mouse for toxicity at 0.5 hr with dose of 100 mg/kg; 0/8= No of animals exhibiting toxicity /No of animals tested; type: organism-based; parameters: dose 100 mg/kg; details: in vivo, ip
[10] = Anti convulsant activity administered intra peritoneally to mouse for toxicity at 4 hr with dose of 30 mg/kg; 0/2= No of animals exhibiting toxicity /No of animals tested; type: organism-based; parameters: dose 30 mg/kg; details: in vivo, ip
Rattus norvegicus [11] = test: Anticonvulsant activity after oral administration of 30 mg/kg dose after 4 hr in rats; - means 25% of the animal protected; type: functional, organism-based; parameters: dose 30 mg/kg
[12] = Toxicity after oral administration of 50 mg/kg dose in rats; ++ means 50% of the animals exhibiting toxicity; type: organism-based; parameters: dose 50 mg/kg, route oral; details: rat, in vivo
Procedure, shortened: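 Rats dosed orally with compound dissolved or suspended in 0.5% methylcellulose (0.04 mL per 10 g body weight). Anticonvulsant protection (MES or scMet) and toxicity scored at 15 min, 30 min, 1 h, 2 h and 4 h after dosing. Graded in steps of 25% of animals protected or showing toxicity.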

[13] = Anti convulsant activity administered intra peritoneally to mouse for toxicity at 4 hr with dose of 300 mg/kg; 2/2= No of animals exhibiting toxicity /No of animals tested; type: organism-based; parameters: dose 300 mg/kg; details: in vivo, ip
[14] = Anti convulsant activity administered intra peritoneally to mouse for toxicity at 0.5 hr with dose of 30 mg/kg; 0/4= No of animals exhibiting toxicity /No of animals tested; type: organism-based; parameters: dose 30 mg/kg; details: in vivo, ip
Mus musculus [15] = test: Anti convulsant activity administered intra peritoneally to mouse at maximal electroshock test at 0.5 hr after the drug administered with dose of 300 mg/kg; 1/1= No of animals protected /No of animals tested; type: functional
Mus musculus [16] = test: Anti convulsant activity administered intra peritoneally to mouse at maximal electroshock test at 4 hr after the drug administered with dose of 100 mg/kg; 0/3= No of animals protected /No of animals tested; type: functional
[17] = Anti convulsant activity administered intra peritoneally to mouse for toxicity at 4 hr with dose of 100 mg/kg; 0/4= No of animals exhibiting toxicity /No of animals tested; type: organism-based; parameters: dose 100 mg/kg; details: in vivo, ip
Mus musculus [18] = test: Anti convulsant activity administered intra peritoneally to mouse at maximal electroshock test at 4 hr after the drug administered with dose of 30 mg/kg; 0/1= No of animals protected /No of animals tested; type: functional
Mus musculus [19] = test: Anti convulsant activity administered intra peritoneally to mouse for subcutaneous metrazol test at 4 hr after the drug administered with dose of 100 mg/kg; 0/1= No of animals protected /No of animals tested; type: functional
Mus musculus [20] = test: Anti convulsant activity administered intra peritoneally to mouse for subcutaneous metrazol test at 0.5 h with dose of 300 mg/kg; 0/1= No of animals protected /No of animals tested; type: functional
Mus musculus [21] = test: Anti convulsant activity administered intra peritoneally to mouse at maximal electroshock test at 4 hr after the drug administered with dose of 300 mg/kg; 1/1= No of animals protected /No of animals tested; type: functional
Rattus norvegicus [22] = test: Anticonvulsant activity after oral administration of 223 mg/kg dose after 1 hr in rats; ++++ means 100% of the animals protected; type: functional, organism-based; parameters: dose 223 mg/kg
Procedure, shortened: (§1)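 Oral dosing of rats at a single dose, compound dissolved or suspended in 0.5% methylcellulose. Protection in the MES or scMet test checked 15 min, 30 min, 1 h, 2 h and 4 h after dosing. Scored as 25/50/75/100% of animals protected (+ to ++++), – for none.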

Mus musculus [23] = test: Anti convulsant activity administered intra peritoneally to mouse for subcutaneous metrazol test at 0.5 hr with dose of 30 mg/kg; 0/1= No of animals protected /No of animals tested; type: functional
Mus musculus [24] = test: Anti convulsant activity administered intra peritoneally to mouse at maximal electroshock test at 0.5 h after the drug administered with dose of 30 mg/kg; 0/1= No of animals protected /No of animals tested; type: functional
Mus musculus [25] = test: Anti convulsant activity administered intra peritoneally to mouse for subcutaneous metrazol test at 4 hr after the drug administered with dose of 30 mg/kg; 0/1= No of animals protected /No of animals tested; type: functional; details: route intraperitoneal
[26] = Anti convulsant activity administered intra peritoneally to mouse for toxicity at 0.5 hr with dose of 300 mg/kg; 4/4= No of animals exhibiting toxicity /No of animals tested; type: organism-based; parameters: dose 300 mg/kg; details: in vivo, ip
Rattus norvegicus [27] = test: Anticonvulsant activity after oral administration of 30 mg/kg dose after 15 min in rats; +means 25% of the animals protected; type: functional, organism-based; parameters: dose 30 mg/kg; procedure, shortened: as §1
[28] = Anti convulsant activity administered intra peritoneally to mouse for toxicity at 0.5 hr with dose of 300 mg/kg; 3/4= No of animals exhibiting toxicity /No of animals tested; type: organism-based; parameters: dose 300 mg/kg; details: in vivo, ip
Rattus norvegicus [29] = test: Anticonvulsant activity after oral administration of 30 mg/kg dose after 1 hr in rats; + means 25% of the animals protected; type: functional, organism-based; parameters: dose 30 mg/kg; procedure, shortened: as §1
Mus musculus [30] = test: Anti convulsant activity administered intra peritoneally to mouse at maximal electroshock test at 4 hr after the drug administered with dose of 300 mg/kg; 0/1= No of animals protected /No of animals tested; type: functional
[31] = Anti convulsant activity administered intra peritoneally to mouse for toxicity at 4 hr with dose of 300 mg/kg; 0/2= No of animals exhibiting toxicity /No of animals tested; type: organism-based; parameters: dose 300 mg/kg; details: in vivo, ip

SMILES | Activity (Mus musculus [7]) | Activity (Mus musculus [8]) | Toxicity [9] | Toxicity [10] | Toxicity [14] | Activity (Mus musculus [15]) | Activity (Mus musculus [16]) | Toxicity [17] | Activity (Mus musculus [18]) | Activity (Mus musculus [19]) | Activity (Mus musculus [20]) | Activity (Mus musculus [23]) | Activity (Mus musculus [24]) | Activity (Mus musculus [25]) | also measured
CNC(=O)C1C(C)(C)C1(C)C |  |  |  |  |  |  |  |  |  |  |  |  |  |  | Ratio (Mus musculus [1]): 1.6; Ratio (Rattus norvegicus [2]): 2; Activity (Rattus norvegicus [3]): 3.6; Activity (Mus musculus [4]): 3.9; TD50 [5]: 153 mg/kg
CCNC(=O)C1C(C)(C)C1(C)C | 0 | 0 | 0 | 0 | 0 | 1 | 0 | 0 | 0 | 0 | 1 | 0 | 0 | 0 | Activity (Mus musculus [6]): 0; Activity (Rattus norvegicus [11]): 100% of the animals protected; Toxicity [12]: 50% of the animals exhibiting toxicity; Toxicity [13]: 2; Activity (Mus musculus [21]): 1; Activity (Rattus norvegicus [22]): 100% of the animals protected; Toxicity [26]: 4
CC(O)CNC(=O)C1C(C)(C)C1(C)C (stereo not given) | 0 | 0 | 0 | 0 | 0 | 1 | 0 | 0 | 0 | 0 | 0 | 0 | 0 | 0 | Activity (Rattus norvegicus [27]): 25% of the animals protected; Toxicity [28]: 3; Activity (Rattus norvegicus [29]): 25% of the animals protected; Activity (Mus musculus [30]): 0; Toxicity [31]: 0
